Consider 41 compounds from ChEMBL document CHEMBL1811757, “Discovery of naturally occurring aurones that are potent allosteric inhibitors of hepatitis C virus RNA-dependent RNA polymerase” (J Med Chem, 2011).

Data set [1] has as its system Hepatitis C virus isolate HC-J4. In words: Inhibition of HCV genotype 1b J4 N-terminal His-tagged NS5Bdelta21 polymerase expressed in Escherichia coli C41(DE3) assessed as amount of double-stranded RNA synthesis at 20 uM.
Data set [2] can be described thus: Inhibition of HCV genotype 1b J4 N-terminal His-tagged NS5Bdelta21 polymerase expressed in Escherichia coli C41(DE3) assessed as amount of double-stranded RNA synthesis. More on the design: species or system Hepatitis C virus isolate HC-J4.
The test system of data set [3] is HEK293. In words: Cytotoxicity against human HEK293 cells up to 512 uM after 72 hrs by MTT assay. In kind it is cell-based. Conditions: hek293, 72 h. In outline: (§1)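 Cells trypsinized in exponential growth and plated at 2000 (HuH7) or 1000 (HEK293) per well. Allowed to attach 96 h at 37°C, 5% CO2. Drug diluted in medium with 1% DMSO final, then 72 h at 37°C, 5% CO2. Viability read by MTT colorimetric assay.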
In general terms: Tetrazolium assays rely on reduction of a dye to a coloured formazan, in cell work by metabolically active cells.

Data set [4] concerns Huh-7. In words: Cytotoxicity against human HuH7 cells up to 512 uM after 72 hrs by MTT assay. In kind it is cell-based. To be noted: huh-7, 72 h. The procedure, abridged:
as §1

In data set [5] the test system is Hepatitis C virus isolate HC-J4. As to the kind of experiment: Ratio of IC50 for HCV genotype 1b J4 NS5Bdelta21 polymerase P495L mutant to IC50 for HCV genotype 1b J4 wild type N-terminal His-tagged NS5Bdelta21 polymerase. The procedure, abridged:
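IC50 measured in cell-free poly U/ATP double-stranded RNA synthesis assay for purified His-tagged NS5BΔ21 P495L mutant and wild type, both prepared identically by Ni-NTA purification. Mutant IC50 divided by wild-type IC50 and reported as fold difference. A Thumb Pocket I benzimidazole inhibitor served as control.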

The test system of data set [6] is Hepatitis C virus. In words: Antiviral activity against HCV JFH-1 assessed as inhibition of viral replication by cell based assay. It is filed as functional, organism-based, Hepacivirus hominis.

In the case of `O=C1/C(=C/c2ccccc2F)Oc2cccc(O)c21`, the inhibition (in general, the relative decrease from the control value, in per cent) in data set [1] was determined as 58%. In data set [2], the IC50 (usually the concentration at which inhibition is half-maximal) is greater than 20 µM. Besides, the Activity result in data set [3] and in data set [4] was “Non-toxic” in each case.

For the compound `CCc1ccc(/C=C2\Oc3cc(O)cc(O)c3C2=O)cc1`, the inhibition in data set [1] is 79%. Further, the IC50 in data set [2] stood at 3.6 µM. In addition, the Activity result in data set [3] and in data set [4] was “Non-toxic” throughout.

For the compound `O=C1/C(=C/c2ccccc2O)Oc2cc(O)ccc21`, in data set [1], the inhibition came out at 18%. Further, the IC50 in data set [2] is greater than 20 µM. The Activity result in data set [3] and in data set [4] was “Non-toxic” throughout.

Turning to `O=C1/C(=C/c2ccc(O)c(O)c2)Oc2cc(O)cc(O)c21` [AUREUSIDIN], the inhibition in data set [1] amounted to 85%. Besides, the IC50 in data set [2] turned out to be 5.4 µM.

On to `COc1cc(OC)c2c(c1)O/C(=C\c1ccc(C3CCCCC3)cc1)C2=O`, for which the inhibition in data set [1] came to 2%. Moreover, in data set [2], the half-maximal inhibitory concentration (IC50) is greater than 20 µM. For the same compound, the Activity entry in data set [3] and in data set [4] was “Non-toxic” throughout.

As to `Cc1ccc(/C=C2\Oc3cccc(O)c3C2=O)c(C)c1`, in data set [1], the inhibition turned out to be 64%. Moreover, the half-maximal inhibitory concentration (IC50) in data set [2] came to 5.8 µM. The Activity entry in data set [3] and in data set [4] was “Non-toxic” in each case.

Regarding `CCCCc1ccc(/C=C2\Oc3cc(F)cc(F)c3C2=O)cc1`, the IC50 in data set [2] was greater than 20 µM. For the same compound, the Activity result in data set [3] and in data set [4] was “Non-toxic” in each case.

`CCCCc1ccc(/C=C2\Oc3cccc(O)c3C2=O)cc1`: in data set [1], the inhibition turned out to be 42.7%. For the same compound, in data set [2], the IC50 was greater than 20 µM. In addition, the Activity entry in data set [3] and in data set [4] was “Non-toxic” in each case.

Regarding `O=C1/C(=C/c2ccc(N3CCOCC3)cc2)Oc2cc(O)cc(O)c21`, the inhibition in data set [1] stood at 66%. For the same compound, the IC50 in data set [2] amounted to 11.4 µM. The Activity entry in data set [3] and in data set [4] was “Non-toxic” each time.

For the compound `O=C1/C(=C/c2ccc(O)cc2O)Oc2cc(O)cc(O)c21`, in data set [1], the inhibition worked out at 81%. In addition, in data set [2], the IC50 was 5.8 µM. Besides, the Activity entry in data set [3] and in data set [4] was “Non-toxic” throughout.

`CCCCc1ccc(/C=C2\Oc3ccccc3C2=O)cc1`: in data set [2], the IC50 is greater than 20 µM. The Activity result in data set [3] and in data set [4] was “Non-toxic” in each case.

For `CC(C)c1ccc(/C=C2\Oc3cccc(O)c3C2=O)cc1`, the inhibition in data set [1] worked out at 29.9%. In addition, the concentration for half-maximal inhibition (IC50) in data set [2] was greater than 20 µM. The Activity entry in data set [3] and in data set [4] was “Non-toxic” in each case.

As for `CC(=O)Nc1ccc(-c2ccc(Cl)cc2)c(COc2ccc(-c3nc4cc(C(=O)O)ccc4n3C3CCCCC3)cc2)c1`, in data set [5], the Ratio IC50 was 10.

Regarding `O=C1/C(=C/c2ccc(F)cc2F)Oc2cccc(F)c21`, the inhibition in data set [1] worked out at 10%. Also, the IC50 in data set [2] is greater than 20 µM. Besides, the Activity entry in data set [3] and in data set [4] was “Non-toxic” throughout.

With `COc1cc(OC)c2c(c1)O/C(=C\c1ccccc1O)C2=O`, the inhibition in data set [1] worked out at 0.7%. Moreover, the IC50 in data set [2] is greater than 20 µM. Moreover, the Activity result in data set [3] and in data set [4] was “Non-toxic” throughout.

As to `O=C1/C(=C/c2ccc(O)cc2)Oc2cc(O)cc(O)c21`, in data set [1], the inhibition turned out to be 61%. Further, the IC50 was 9.7 µM in data set [2] and 40 µM in data set [6]. Besides, the Activity result in data set [3] and in data set [4] was “Non-toxic” throughout.

As for `O=C1/C(=C/c2cccc(O)c2)Oc2cc(O)ccc21`, in data set [1], the inhibition is 10%. Besides, in data set [2], the concentration for half-maximal inhibition (IC50) is greater than 20 µM. For the same compound, the Activity result in data set [3] and in data set [4] was “Non-toxic” each time.

Turning to `CCCCn1cc(/C=C2\Oc3cc(O)cc(O)c3C2=O)c2ccccc21`, the inhibition in data set [1] is 95%. In addition, the IC50 in data set [2] was determined as 2.2 µM. For the same compound, the Activity result in data set [3] and in data set [4] was “Non-toxic” each time.

For `CC(C)(C)c1ccc(/C=C2\Oc3cccc(O)c3C2=O)cc1`, the inhibition in data set [1] was 60.8%. The IC50 in data set [2] was greater than 20 µM. Moreover, the Activity entry in data set [3] and in data set [4] was “Non-toxic” in each case.

As to `COc1cc(OC)c(/C=C2\Oc3cccc(O)c3C2=O)c(OC)c1`, in data set [1], the inhibition was found to be 52%. For the same compound, in data set [2], the IC50 was greater than 20 µM. Further, the Activity entry in data set [3] and in data set [4] was “Non-toxic” each time.

With `CCCCc1ccc(/C=C2\Oc3cc(OC)cc(OC)c3C2=O)cc1`, in data set [1], the inhibition is 3%. Besides, the concentration for half-maximal inhibition (IC50) in data set [2] was greater than 20 µM. In addition, the Activity entry in data set [3] and in data set [4] was “Non-toxic” each time.

As for `O=C1/C(=C/c2ccccc2)Oc2cccc(O)c21`, the inhibition in data set [1] was found to be 57%. For the same compound, in data set [2], the IC50 is 14.6 µM. Further, the Activity result in data set [3] and in data set [4] was “Non-toxic” each time.

With `COc1cc(OC)c2c(c1)O/C(=C\c1cccc(O)c1)C2=O`, in data set [1], the inhibition was 11%. The IC50 in data set [2] was greater than 20 µM. For the same compound, the Activity entry in data set [3] and in data set [4] was “Non-toxic” in each case.

For the compound `O=C1/C(=C/c2ccccc2O)Oc2cccc(O)c21`, the inhibition in data set [1] was 56%. Also, the IC50 in data set [2] was 11.1 µM. The Activity entry in data set [3] and in data set [4] was “Non-toxic” each time.

`COc1ccc(/C=C2\Oc3cccc(O)c3C2=O)c(OC)c1`: the inhibition in data set [1] turned out to be 75%. Also, in data set [2], the IC50 is 9.7 µM. Moreover, the Activity entry in data set [3] and in data set [4] was “Non-toxic” each time.

Turning to `O=C1/C(=C/c2ccccc2)Oc2cc(O)cc(O)c21`, in data set [1], the inhibition is 59%. In data set [2], the IC50 worked out at 15.1 µM. Also, the Activity entry in data set [3] and in data set [4] was “Non-toxic” throughout.

With `CN1CCN(c2ccc(/C=C3\Oc4cccc(O)c4C3=O)cc2)CC1`, the inhibition in data set [1] amounted to 94%. The IC50 in data set [2] came to 3.8 µM. Besides, the Activity entry in data set [3] and in data set [4] was “Non-toxic” in each case.

On to `CCCCc1ccc(/C=C2\Oc3cc(O)cc(O)c3C2=O)cc1`, for which the inhibition in data set [1] came to 93%. For the same compound, in data set [2], the IC50 was 2.5 µM. Moreover, the Activity result in data set [3] and in data set [4] was “Non-toxic” each time.

Consider `O=C1/C(=C/c2ccc(F)cc2)Oc2cc(O)cc(O)c21`, for which the inhibition in data set [1] worked out at 80%. In addition, the IC50 in data set [2] worked out at 11.2 µM. The Activity entry in data set [3] and in data set [4] was “Non-toxic” in each case.

On to `O=C1/C(=C/c2ccc(C3CCCCC3)cc2)Oc2cc(OCc3ccccc3)cc(OCc3ccccc3)c21`, for which the inhibition in data set [1] was determined as 3%. Besides, in data set [2], the IC50 is greater than 20 µM. The Activity result in data set [3] and in data set [4] was “Non-toxic” in each case.

Take `COc1cccc(OC)c1/C=C1\Oc2cccc(O)c2C1=O`: the inhibition in data set [1] came to 47%. Further, the half-inhibitory concentration (IC50) in data set [2] is greater than 20 µM. Also, the Activity result in data set [3] and in data set [4] was “Non-toxic” each time.

`O=C1/C(=C/c2cccc(O)c2)Oc2cccc(O)c21`: the inhibition in data set [1] came to 37%. For the same compound, the IC50 in data set [2] was greater than 20 µM. In addition, the Activity result in data set [3] and in data set [4] was “Non-toxic” in each case.

For `COc1cccc(/C=C2\Oc3cc(O)cc(O)c3C2=O)c1OC`, the inhibition in data set [1] came to 74%. The IC50 in data set [2] is greater than 20 µM. The Activity entry in data set [3] and in data set [4] was “Non-toxic” each time.

With `COc1cc(OC)c2c(c1)O/C(=C\c1ccc(O)cc1)C2=O`, the inhibition in data set [1] worked out at 37%. The IC50 in data set [2] was greater than 20 µM. Besides, the Activity entry in data set [3] and in data set [4] was “Non-toxic” each time.

Consider `O=C1/C(=C/c2ccc(C3CCCCC3)cc2)Oc2cc(O)cc(O)c21`, for which the inhibition in data set [1] was found to be 92%. Moreover, in data set [2], the IC50 was 2.3 µM. Further, the Activity result in data set [3] and in data set [4] was “Non-toxic” in each case.

`O=C1/C(=C/c2ccccc2O)Oc2cc(O)cc(O)c21`: the inhibition in data set [1] is 33%. In data set [2], the IC50 is greater than 20 µM. The Activity result in data set [3] and in data set [4] was “Non-toxic” each time.

For the compound `O=C1/C(=C/c2ccc(O)cc2O)Oc2cccc(O)c21`, the inhibition in data set [1] turned out to be 94%. For the same compound, in data set [2], the IC50 was 2.6 µM. The Activity entry in data set [3] and in data set [4] was “Non-toxic” throughout.

Turning to `COc1cc(OC)c2c(c1)O/C(=C\c1ccc(C)cc1C)C2=O`, the inhibition in data set [1] is 14%. Also, the IC50 in data set [2] was greater than 20 µM. Also, the Activity entry in data set [3] and in data set [4] was “Non-toxic” throughout.

For the compound `COc1ccc(/C=C2\Oc3cc(O)cc(O)c3C2=O)c(OC)c1OC`, the inhibition in data set [1] was found to be 50%. Moreover, the IC50 in data set [2] was greater than 20 µM. In addition, the Activity entry in data set [3] and in data set [4] was “Non-toxic” in each case.

For `O=C1/C(=C/c2ccc(O)cc2)Oc2cc(O)ccc21`, the inhibition in data set [1] worked out at 35%. Further, in data set [2], the IC50 was greater than 20 µM. In addition, the Activity result in data set [3] and in data set [4] was “Non-toxic” in each case.

Take `CC(C)c1ccc(/C=C2\Oc3cc(O)cc(O)c3C2=O)cc1`: in data set [1], the inhibition turned out to be 78%. For the same compound, in data set [2], the IC50 worked out at 3.1 µM. Also, the Activity entry in data set [3] and in data set [4] was “Non-toxic” throughout.
